Experimental data published in publication PMC12304097 (Scientific Reports, 2025).
Values belong to the compound of their own block, whether it stands above or below them.

Key:
cGMP = conditions: canine model of renin-angiotensin-aldosterone system; cited from earlier work
[1] = molecular target: T1, NEP (recombinant soluble extracellular domain) (Homo sapiens, UniProt P08473); experiment: In vitro NP cleavage by NEP, read by intact-ring s-IA; type: in vitro ADME
In short: (§1)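 Ni-NTA-purified His-tagged soluble human ectodomains were used: NEP (aa 56–750, Expi293F) at 9.4 nM and NEP2 (aa 74–779, ExpiCHO-S) at 113 nM. Doses were activity-matched on a fluorogenic substrate. […] Reactions were stopped with EDTA buffer and read by Eu-chelate intact-ring ANP or BNP sandwich immunoassay, relative to enzyme-free sample.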

[2] = molecular target: T2, NEP2 (recombinant soluble extracellular domain) (Homo sapiens, UniProt Q495T6); experiment: In vitro NP cleavage by NEP2, read by intact-ring s-IA; type: in vitro ADME; conditions: sentence says the same is true for NEP2
T2 sequence (Q495T6 74-779): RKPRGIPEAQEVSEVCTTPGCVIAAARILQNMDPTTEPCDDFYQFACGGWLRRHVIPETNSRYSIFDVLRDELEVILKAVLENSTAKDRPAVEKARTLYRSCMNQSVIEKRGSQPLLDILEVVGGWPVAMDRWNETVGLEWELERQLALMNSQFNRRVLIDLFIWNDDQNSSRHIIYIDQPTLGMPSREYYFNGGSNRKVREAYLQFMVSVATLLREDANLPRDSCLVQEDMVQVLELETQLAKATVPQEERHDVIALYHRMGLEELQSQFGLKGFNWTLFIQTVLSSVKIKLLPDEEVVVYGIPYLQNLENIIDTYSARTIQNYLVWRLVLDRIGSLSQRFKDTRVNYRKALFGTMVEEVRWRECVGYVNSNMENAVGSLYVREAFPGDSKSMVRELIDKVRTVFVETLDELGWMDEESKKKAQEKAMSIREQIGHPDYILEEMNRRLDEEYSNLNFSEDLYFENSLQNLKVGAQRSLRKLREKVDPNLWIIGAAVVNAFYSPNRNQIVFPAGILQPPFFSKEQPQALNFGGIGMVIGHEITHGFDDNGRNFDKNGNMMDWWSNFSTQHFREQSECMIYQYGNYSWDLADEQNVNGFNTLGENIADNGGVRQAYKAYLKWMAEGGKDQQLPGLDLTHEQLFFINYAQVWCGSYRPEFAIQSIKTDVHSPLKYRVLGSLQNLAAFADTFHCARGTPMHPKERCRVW
In short: as §1

NEP2 = conditions: cited from earlier work
[3] = molecular target: T1, NEP (recombinant soluble extracellular domain); experiment: Inhibition of NEP-mediated NP cleavage; type: biochemical; conditions: inhibitor 50 µM, NEP 9.4 nM
[4] = molecular target: T2, NEP2 (recombinant soluble extracellular domain); experiment: Inhibition of NEP2-mediated NP cleavage; type: biochemical; conditions: inhibitor 50 µM, NEP2 113 nM
NEP = conditions: cited from earlier work
[5] = peptide 1.45 µM, intact-ring s-IA, P < 0.005

T1 sequence (P08473 56-750): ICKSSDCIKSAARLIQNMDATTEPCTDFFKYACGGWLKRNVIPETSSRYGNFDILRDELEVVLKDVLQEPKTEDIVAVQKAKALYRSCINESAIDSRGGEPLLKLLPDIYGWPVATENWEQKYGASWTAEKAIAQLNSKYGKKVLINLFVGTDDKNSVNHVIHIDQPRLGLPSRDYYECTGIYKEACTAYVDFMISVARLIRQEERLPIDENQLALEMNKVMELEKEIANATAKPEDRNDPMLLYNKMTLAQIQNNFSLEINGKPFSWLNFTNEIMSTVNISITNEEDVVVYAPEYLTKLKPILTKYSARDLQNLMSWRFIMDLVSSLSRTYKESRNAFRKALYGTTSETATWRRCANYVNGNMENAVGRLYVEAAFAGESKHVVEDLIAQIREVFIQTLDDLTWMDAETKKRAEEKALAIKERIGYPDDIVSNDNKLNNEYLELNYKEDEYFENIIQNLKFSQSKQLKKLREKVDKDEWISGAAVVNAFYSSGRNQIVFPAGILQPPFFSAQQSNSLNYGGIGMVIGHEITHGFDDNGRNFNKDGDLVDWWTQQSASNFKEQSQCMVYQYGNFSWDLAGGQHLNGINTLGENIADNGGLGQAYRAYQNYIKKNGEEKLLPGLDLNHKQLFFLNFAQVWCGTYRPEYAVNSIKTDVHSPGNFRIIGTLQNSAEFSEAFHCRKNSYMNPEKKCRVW

Compound: C[C@H](C[C@@H](Cc1ccc(-c2ccccc2)cc1)NC(=O)CCC(=O)O)C(=O)O [sacubitrilat]
Circulating cGMP levels (cGMP): increased

Compound: ANP: Synthetic ANP, 28 aa, aar 124–151 of UniProt P01160, Bachem
Susceptibility to proteolysis by NEP relative to BNP [1]: more susceptible to proteolysis
Susceptibility to proteolysis by NEP2 relative to BNP [2]: more susceptible to proteolysis

Compound: O=C(O)CNC(=O)C(CS)Cc1ccccc1 (centres unmarked) [thiorphan]
Affinity towards NEP2, fold lower than towards NEP (NEP2): 30 times
Inhibition of NEP2 (NEP2): less potently

Effect of inhibitor on neo5-epitope formation during BNP proteolysis by NEP ([3]; BNP 1.45 µM, neo5 s-IA): inhibited
Effect of inhibitor on ANP and BNP proteolysis by NEP [3, 5]: inhibited
Effect of inhibitor on neo5-epitope formation during BNP proteolysis by NEP2 ([4]; BNP 1.45 µM, neo5 s-IA): inhibited
Effect of inhibitor on ANP and BNP proteolysis by NEP2 [4, 5]: inhibited
Compound: CC(C)C[C@H](NP(=O)(O)O[C@@H]1O[C@@H](C)[C@H](O)[C@@H](O)[C@H]1O)C(=O)N[C@@H](Cc1c[nH]c2ccccc12)C(=O)O [phosphoramidon]
Inhibition of NEP2 (NEP2): sensitive
Inhibition of NEP (NEP): sensitive
